# Measured values: ChEMBL document CHEMBL1649446, “Comparative antipneumococcal activities of sulopenem and other drugs” (2009)
# How the values were obtained:
# Format in all cases: functional
# Streptococcus pneumoniae [1] = assay: Antimicrobial activity against penicillin-susceptible Streptococcus pneumoniae by agar dilution method
# Streptococcus pneumoniae [2] = assay: Antimicrobial activity against penicillin-intermediate Streptococcus pneumoniae by agar dilution method
# Streptococcus pneumoniae [3] = assay: Antimicrobial activity against penicillin-resistant Streptococcus pneumoniae by agar dilution method
# In short: (§1)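 Agar dilution MIC on Mueller-Hinton agar with 5% sheep blood, inocula 10^4 CFU/spot; amoxicillin-clavulanate combined 1:2; S. pneumoniae ATCC 49619 quality control each run.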
# Streptococcus pneumoniae [4] = assay: Antimicrobial activity against Streptococcus pneumoniae 19A by agar dilution method; in short: as §1
# Streptococcus pneumoniae [5] = assay: Antimicrobial activity against Streptococcus pneumoniae 1 by time-kill analysis
# In short: (§2)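 Time-kill in cation-adjusted Mueller-Hinton broth with 5% lysed horse blood; inocula 5 × 105 to 5 × 10^6 CFU/ml; drugs at MIC, 2× and 4× MIC; 35°C shaking water bath; viable counts at 0, 3, 6, 12 and 24 h. Bactericidal if ≥3 log10 CFU/ml (99.9%) reduction from original inoculum; 90% and 99% killing also scored.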
# Streptococcus pneumoniae [6] = assay: Antimicrobial activity against Streptococcus pneumoniae 2 by time-kill analysis
# In short: (§3)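 Time-kill in cation-adjusted Mueller-Hinton broth with 5% lysed horse blood; inocula 5 × 105 to 5 × 10^6 CFU/ml; drugs at MIC, 2× and 4× MIC; 35°C shaking water bath; viable counts at 0, 3, 6, 12, 24 h. Bactericidal = ≥3 log10 CFU/ml (99.9%) drop from original inoculum; 90%/99%/99.9% killing scored per strain.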
# Streptococcus pneumoniae [7] = assay: Antimicrobial activity against Streptococcus pneumoniae 3 by time-kill analysis; in short: as §3
# Streptococcus pneumoniae [8] = assay: Antimicrobial activity against Streptococcus pneumoniae 4 by time-kill analysis; in short: as §3
# Streptococcus pneumoniae [9] = assay: Antimicrobial activity against Streptococcus pneumoniae 5 by time-kill analysis; in short: as §2
# Streptococcus pneumoniae [10] = assay: Antimicrobial activity against Streptococcus pneumoniae 6 by time-kill analysis; in short: as §3
# Streptococcus pneumoniae [11] = assay: Antimicrobial activity against Streptococcus pneumoniae 7 by time-kill analysis; in short: as §3
# Streptococcus pneumoniae [12] = assay: Antimicrobial activity against Streptococcus pneumoniae 8 by time-kill analysis; in short: as §3
# Streptococcus pneumoniae [13] = assay: Antimicrobial activity against Streptococcus pneumoniae 9 by time-kill analysis; in short: as §2
# Streptococcus pneumoniae [14] = assay: Antimicrobial activity against Streptococcus pneumoniae 10 by time-kill analysis; in short: as §3
# Streptococcus pneumoniae [15] = assay: Antimicrobial activity against Streptococcus pneumoniae 11 by time-kill analysis; in short: as §3
# Streptococcus pneumoniae [16] = assay: Antimicrobial activity against Streptococcus pneumoniae 12 by time-kill analysis; in short: as §3
# Streptococcus pneumoniae [17] = assay: Antimicrobial activity against Streptococcus pneumoniae isolate 24 by agar dilution method
# Streptococcus pneumoniae [18] = assay: Antimicrobial activity against Streptococcus pneumoniae isolate 33 by agar dilution method; in short: as §1
# Streptococcus pneumoniae [19] = assay: Antimicrobial activity against Streptococcus pneumoniae isolate 37 by agar dilution method; in short: as §1
# Streptococcus pneumoniae [20] = assay: Antimicrobial activity against Streptococcus pneumoniae isolate 1055 by agar dilution method
# Streptococcus pneumoniae [21] = assay: Antimicrobial activity against Streptococcus pneumoniae isolate 1146 by agar dilution method; in short: as §1
# Streptococcus pneumoniae [22] = assay: Antimicrobial activity against Streptococcus pneumoniae isolate 1147 by agar dilution method; in short: as §1
# Streptococcus pneumoniae [23] = assay: Antimicrobial activity against Streptococcus pneumoniae isolate 1384 by agar dilution method; in short: as §1
# Streptococcus pneumoniae [24] = assay: Antimicrobial activity against Streptococcus pneumoniae isolate 1394 by agar dilution method
# Streptococcus pneumoniae [25] = assay: Antimicrobial activity against Streptococcus pneumoniae isolate 1397 by agar dilution method; in short: as §1
# Streptococcus pneumoniae [26] = assay: Antimicrobial activity against Streptococcus pneumoniae isolate 1424 by agar dilution method; in short: as §1
# Streptococcus pneumoniae [27] = assay: Antimicrobial activity against Streptococcus pneumoniae isolate 1564 by agar dilution method
# Streptococcus pneumoniae [28] = assay: Antimicrobial activity against Streptococcus pneumoniae isolate 2617 by agar dilution method; in short: as §1
# Streptococcus pneumoniae [29] = assay: Antimicrobial activity against Streptococcus pneumoniae isolate 2686 by agar dilution method; in short: as §1
# Streptococcus pneumoniae [30] = assay: Antimicrobial activity against Streptococcus pneumoniae isolate 2688 by agar dilution method; in short: as §1
# Streptococcus pneumoniae [31] = assay: Antimicrobial activity against Streptococcus pneumoniae isolate 2874 by agar dilution method; in short: as §1
# Streptococcus pneumoniae [32] = assay: Antimicrobial activity against Streptococcus pneumoniae isolate 2880 by agar dilution method; in short: as §1
# Streptococcus pneumoniae [33] = assay: Antimicrobial activity against Streptococcus pneumoniae isolate 3260 by agar dilution method
# Streptococcus pneumoniae [34] = assay: Antimicrobial activity against Streptococcus pneumoniae isolate 3263 by agar dilution method
# Streptococcus pneumoniae [35] = assay: Antimicrobial activity against Streptococcus pneumoniae isolate 3275 by agar dilution method; in short: as §1
# Streptococcus pneumoniae [36] = assay: Antimicrobial activity against Streptococcus pneumoniae isolate 3282 by agar dilution method
# Streptococcus pneumoniae [37] = assay: Antimicrobial activity against Streptococcus pneumoniae isolate 3346 by agar dilution method
# Streptococcus pneumoniae [38] = assay: Antimicrobial activity against Streptococcus pneumoniae isolate 3374 by agar dilution method; in short: as §1
# Streptococcus pneumoniae [39] = assay: Antimicrobial activity against Streptococcus pneumoniae isolate 3412 by agar dilution method; in short: as §1
# Streptococcus pneumoniae [40] = assay: Antimicrobial activity against Streptococcus pneumoniae isolate 3455 by agar dilution method
# Streptococcus pneumoniae [41] = assay: Antimicrobial activity against Streptococcus pneumoniae isolate 3458 by agar dilution method
# Streptococcus pneumoniae [42] = assay: Antimicrobial activity against Streptococcus pneumoniae isolate 3481 by agar dilution method; in short: as §1
# Streptococcus pneumoniae [43] = assay: Antimicrobial activity against Streptococcus pneumoniae isolate 3587 by agar dilution method
# Streptococcus pneumoniae [44] = assay: Antimicrobial activity against Streptococcus pneumoniae isolate 3681 by agar dilution method; in short: as §1
# Streptococcus pneumoniae [45] = assay: Antimicrobial activity against Streptococcus pneumoniae isolate 3791 by agar dilution method; in short: as §1
# Streptococcus pneumoniae [46] = assay: Antimicrobial activity against Streptococcus pneumoniae isolate 4747 by agar dilution method; in short: as §1
# Streptococcus pneumoniae [47] = assay: Antimicrobial activity against Streptococcus pneumoniae isolate 4755 by agar dilution method; in short: as §1
smiles,measurement,setting,value
CC[C@H]1OC(=O)[C@H](C)[C@@H](O[C@H]2C[C@@](C)(OC)[C@@H](O)[C@H](C)O2)[C@H](C)[C@@H](O[C@@H]2O[C@H](C)C[C@H](N(C)C)[C@H]2O)[C@](C)(O)C[C@@H](C)CN(C)[C@H](C)[C@@H](O)[C@]1(C)O [AZITHROMYCIN],MIC50,Streptococcus pneumoniae [1],2 µg/mL
same,MIC90,Streptococcus pneumoniae [1],> 64 µg/mL
same,MIC50,Streptococcus pneumoniae [2],2 µg/mL
same,MIC90,Streptococcus pneumoniae [2],> 64 µg/mL
same,MIC50,Streptococcus pneumoniae [3],0.125 µg/mL
same,MIC50,Streptococcus pneumoniae [4],> 64 µg/mL
same,MIC90,Streptococcus pneumoniae [4],> 64 µg/mL
same,MIC,Streptococcus pneumoniae [5],> 64 µg/mL
same,MIC,Streptococcus pneumoniae [6],0.06 µg/mL
same,MIC,Streptococcus pneumoniae [7],4 µg/mL
same,MIC,Streptococcus pneumoniae [8],0.06 µg/mL
same,MIC,Streptococcus pneumoniae [9],> 64 µg/mL
same,MIC,Streptococcus pneumoniae [10],0.06 µg/mL
same,MIC,Streptococcus pneumoniae [11],> 64 µg/mL
same,MIC,Streptococcus pneumoniae [12],4 µg/mL
same,MIC,Streptococcus pneumoniae [13],0.06 µg/mL
same,MIC,Streptococcus pneumoniae [14],0.03 µg/mL
same,MIC,Streptococcus pneumoniae [15],> 64 µg/mL
same,MIC,Streptococcus pneumoniae [16],0.12 µg/mL
same,MIC,Streptococcus pneumoniae [17],> 64 µg/mL
same,MIC,Streptococcus pneumoniae [18],0.125 µg/mL
same,MIC,Streptococcus pneumoniae [19],> 64 µg/mL
same,MIC,Streptococcus pneumoniae [20],> 64 µg/mL
same,MIC,Streptococcus pneumoniae [21],2 µg/mL
same,MIC,Streptococcus pneumoniae [22],2 µg/mL
same,MIC,Streptococcus pneumoniae [23],> 64 µg/mL
same,MIC,Streptococcus pneumoniae [24],> 64 µg/mL
same,MIC,Streptococcus pneumoniae [25],> 64 µg/mL
same,MIC,Streptococcus pneumoniae [26],> 64 µg/mL
same,MIC,Streptococcus pneumoniae [27],> 64 µg/mL
same,MIC,Streptococcus pneumoniae [28],0.125 µg/mL
same,MIC,Streptococcus pneumoniae [29],> 64 µg/mL
same,MIC,Streptococcus pneumoniae [30],> 64 µg/mL
same,MIC,Streptococcus pneumoniae [31],> 64 µg/mL
same,MIC,Streptococcus pneumoniae [32],> 64 µg/mL
same,MIC,Streptococcus pneumoniae [33],> 64 µg/mL
same,MIC,Streptococcus pneumoniae [34],> 64 µg/mL
same,MIC,Streptococcus pneumoniae [35],> 64 µg/mL
same,MIC,Streptococcus pneumoniae [36],> 64 µg/mL
same,MIC,Streptococcus pneumoniae [37],> 64 µg/mL
same,MIC,Streptococcus pneumoniae [38],> 64 µg/mL
same,MIC,Streptococcus pneumoniae [39],> 64 µg/mL
same,MIC,Streptococcus pneumoniae [40],> 64 µg/mL
same,MIC,Streptococcus pneumoniae [41],> 64 µg/mL
same,MIC,Streptococcus pneumoniae [42],> 64 µg/mL
same,MIC,Streptococcus pneumoniae [43],> 64 µg/mL
same,MIC,Streptococcus pneumoniae [44],0.125 µg/mL
same,MIC,Streptococcus pneumoniae [45],> 64 µg/mL
same,MIC,Streptococcus pneumoniae [46],> 64 µg/mL
same,MIC,Streptococcus pneumoniae [47],> 64 µg/mL
